Columns and labels:
[1] = Intrinsic clearance in human liver microsomes(HLM) for metabolic stability; type: ADME, Microsome; details: read-out: CI
[2] = biological target: T1, Gonadotropin-releasing hormone receptor (Homo sapiens, UniProt P30968); assay: In vitro ability to inhibit des-Gly[125I-Tyr, DLeu, NMeLeu,Pro-NEt]-GnRH radioligand binding to the cloned human GnRH receptor stably expressed in HEK293 cells; type: cell-based
T1 sequence (P30968 whole entry): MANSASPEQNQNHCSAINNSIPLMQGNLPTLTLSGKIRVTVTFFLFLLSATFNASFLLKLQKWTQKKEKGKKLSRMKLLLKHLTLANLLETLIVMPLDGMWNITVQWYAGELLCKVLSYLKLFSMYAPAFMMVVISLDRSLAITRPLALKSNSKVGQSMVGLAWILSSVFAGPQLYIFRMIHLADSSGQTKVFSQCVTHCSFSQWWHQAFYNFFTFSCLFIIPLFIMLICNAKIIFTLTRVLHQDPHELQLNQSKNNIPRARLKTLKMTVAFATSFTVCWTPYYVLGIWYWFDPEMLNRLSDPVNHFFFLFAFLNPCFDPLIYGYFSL
Procedure, shortened: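 A standard antagonist on each plate controlled for plate-to-plate variation. Key compounds were run in three to eight independent experiments.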

CLint scaled [1] | Ki [2] | SMILES
249 mL/min/kg |  | COc1cccc(-n2c(=O)n(Cc3ccccc3C#N)c(=O)n(C[C@H](N)c3ccccc3)c2=O)c1F
 | 11 nM | COc1cccc(-n2c(=O)n(Cc3ccccc3F)c(=O)n(C[C@H](N)c3ccccc3)c2=O)c1F
 | 66 nM | COc1cccc(-n2c(=O)n(CCC(N)c3cccc(F)c3)c(=O)n(Cc3c(F)cccc3F)c2=O)c1 (centres undefined)
 | 3 nM | COc1cccc(-n2c(=O)n(Cc3c(F)cccc3C(F)(F)F)c(=O)n(C[C@H](N)c3ccccc3)c2=O)c1F
 | 120 nM | COc1cccc(-n2c(=O)n(Cc3c(F)cccc3F)c(=O)n(CC(N)c3ccccc3F)c2=O)c1 (centres undefined)
 | 83 nM | COc1cccc(-n2c(=O)n(CCC(N)c3ccc(F)cc3)c(=O)n(Cc3c(F)cccc3F)c2=O)c1 (centres undefined)
 | 120 nM | COc1ccccc1Cn1c(=O)n(C[C@H](N)c2ccccc2)c(=O)n(-c2cccc(OC)c2F)c1=O
 | 29 nM | COc1cccc(-n2c(=O)n(Cc3ccccc3C)c(=O)n(C[C@H](N)c3ccccc3)c2=O)c1F
 | 20 nM | COc1cccc(-n2c(=O)n(Cc3c(F)cccc3F)c(=O)n(CC(N)c3ccccc3F)c2=O)c1F (centres undefined)
 | 75 nM | COc1cccc(-n2c(=O)n(CCC(N)c3ccccc3C)c(=O)n(Cc3c(F)cccc3F)c2=O)c1 (centres undefined)
 | 66 nM | COc1cccc(-n2c(=O)n(Cc3cccnc3Cl)c(=O)n(C[C@H](N)c3ccccc3)c2=O)c1F
 | 28 nM | COc1cccc(-n2c(=O)n(Cc3c(F)cccc3F)c(=O)n(CC(CN)c3ccccc3)c2=O)c1 (centres undefined)
 | 20 nM | COc1cccc(-n2c(=O)n(Cc3ccccc3Cl)c(=O)n(C[C@H](N)c3ccccc3)c2=O)c1F
 | 27 nM | COc1cccc(-n2c(=O)n(CCC(N)c3cccs3)c(=O)n(Cc3c(F)cccc3F)c2=O)c1 (centres undefined)
 | 620 nM | COc1cccc(-n2c(=O)n(Cc3c(F)cccc3F)c(=O)n(CC(N)CC(C)C)c2=O)c1F (centres undefined)
 | 5 nM | COc1cccc(-n2c(=O)n(Cc3c(F)cccc3Cl)c(=O)n(C[C@H](N)c3ccccc3)c2=O)c1F
 | 800 nM | COc1cccc(-n2c(=O)n(CCC(N)c3ccccc3F)c(=O)n(Cc3c(F)cccc3F)c2=O)c1 (centres undefined)
 | 24 nM | COc1cccc(-n2c(=O)n(CC[C@H](N)c3ccccc3)c(=O)n(Cc3c(F)cccc3F)c2=O)c1F
 | 70 nM | COc1cccc(-n2c(=O)n(CCC(N)c3ccccc3)c(=O)n(Cc3c(F)cccc3F)c2=O)c1 (centres undefined)
 | 580 nM | COc1cccc(-n2c(=O)n(CCC(N)c3cccnc3)c(=O)n(Cc3c(F)cccc3F)c2=O)c1 (centres undefined)
 | > 10000 nM | COc1cccc(-n2c(=O)n(CC3CCCCC3)c(=O)n(C[C@H](N)c3ccccc3)c2=O)c1F
 | 630 nM | COc1cccc(-n2c(=O)n(C[C@H](N)c3ccccc3)c(=O)n(C(C)c3c(F)cccc3F)c2=O)c1F (some centres undefined)
 | 9 nM | COc1cccc(-n2c(=O)n(Cc3c(F)cccc3F)c(=O)n(C[C@H](N)c3ccccc3)c2=O)c1F
 | 73 nM | COc1cccc(-n2c(=O)n(Cc3c(Cl)cccc3C#N)c(=O)n(C[C@H](N)c3ccccc3)c2=O)c1F
 | 180 nM | COc1cccc(-n2c(=O)n(CCC(N)c3ccccc3Cl)c(=O)n(Cc3c(F)cccc3F)c2=O)c1 (centres undefined)
158 mL/min/kg |  | COc1cccc(-n2c(=O)n(Cc3c(F)cccc3Br)c(=O)n(C[C@H](N)c3ccccc3)c2=O)c1F
 | 36 nM | COc1cccc(-n2c(=O)n(Cc3c(Cl)cccc3Cl)c(=O)n(C[C@H](N)c3ccccc3)c2=O)c1F
 | 1500 nM | COc1cccc(-n2c(=O)n(CC[C@H](N)CC(C)C)c(=O)n(Cc3c(F)cccc3F)c2=O)c1F
146 mL/min/kg |  | COc1cccc(-n2c(=O)n(Cc3ccccc3OC(F)(F)F)c(=O)n(C[C@H](N)c3ccccc3)c2=O)c1F

From ChEMBL document CHEMBL1142770, “Structure-activity relationships of 1,3,5-triazine-2,4,6-triones as human gonadotropin-releasing hormone receptor antagonists” (Bioorg Med Chem Lett, 2005)
